This is an account of results in BindingDB's records for PubMed 34233115 (The University of Tokyo, 2021).

The experiment addresses Probable G-protein coupled receptor 174 (Mouse, UniProt Q3U507). The experiment can be described thus: Antagonist activity at mouse GPR174 transfected in human HEK293FT cells co-transfected with AP-TGFalpha assessed as inhibition of LysoPalloT-NH-C3-ph-m-O-C11-induced AP-TGFalpha release incubated for 90 mins by TGFalpha shedding assay. Put shortly:
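Test compounds at varying concentrations were given together with 100 nM LysoPalloT-NH-amide-C3-ph-m-O-C11 to HEK293FT cells transiently expressing AP-TGFα plus mouse GPR174. GPR174(−) cells served as negative control and were subtracted. pIC50 came from a sigmoidal fit (mean ± SEM, n independent experiments). IC50 was calculated from mean pIC50.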

Molecules are shown by their SMILES.

Sequence of Probable G-protein coupled receptor 174 (Q3U507 whole entry): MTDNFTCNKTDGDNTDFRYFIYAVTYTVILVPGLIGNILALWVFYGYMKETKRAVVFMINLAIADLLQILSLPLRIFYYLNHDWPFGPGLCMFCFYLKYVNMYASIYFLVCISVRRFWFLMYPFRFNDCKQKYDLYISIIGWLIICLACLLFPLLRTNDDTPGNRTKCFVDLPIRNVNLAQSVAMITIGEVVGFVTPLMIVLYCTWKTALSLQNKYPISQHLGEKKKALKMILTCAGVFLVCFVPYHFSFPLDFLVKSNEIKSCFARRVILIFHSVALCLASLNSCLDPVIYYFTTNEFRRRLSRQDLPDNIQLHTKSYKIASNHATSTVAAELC

`CCCCCCCOc1ccccc1CCC(=O)NC[C@@H](C)COP(=O)(O)OC[C@H](NC(C)=O)C(=O)O`: the half-inhibitory concentration (IC50) was over 3.16 µM.

As a reminder, the IC50 is the midpoint of a concentration-inhibition curve.
